# Most compounds without a hit are left out; they make up all but 2.1% or so of the library.
# Calpain2 inh: inhibitors of pig calpain II, primary screen, biochemical, fluorogenic peptide substrate, 1536-well; 220,000 tested, 0.37% active; inhibition, % at 16 µM; purified calpain II, 30 min; AID 1236, 2008;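 active = inhibition above about 50%, limit read from the data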
# RanGTP-Imp inh: inhibitors of RanGTP-importin-beta interaction, primary screen, biochemical, FRET, CFP-Ran, YFP-importin-beta, homogeneous | 300,000 tested, 1.1% active | Ran GTPase (GTP-bound) - importin-beta complex | cell-free CFP-Ran/YFP-importin-beta FRET ratio | AID 2216, 2009 | inhibition, % (no concentration beside the values);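 active = more than half of the replicate wells show a fall in the fluorescence ratio signal beyond about 16%, limit read from the data, passing the limit was not always enough; inconclusive = exactly half of the replicate wells pass the set limit; inactive = fewer than half of replicates pass the limit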;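 also: 0% = DMSO wells and 100% = Ran loaded with GDP instead of GTP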
# FAS TE block: FAS thioesterase domain inhibitors, primary screen, biochemical, fluorescence intensity, uHTS; Fatty acid synthase (Homo sapiens), P49327; recombinant FAS-TE, OMFH fluorogenic substrate, fluorescence endpoint; inhibition, % at 15 µM; 360,000 tested, 0.67% active;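 active = compounds whose normalised, plate-corrected inhibition of enzyme fluorescence in the single-dose primary screen is 50% or more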;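 also: 0% = DMSO with enzyme and 100% = substrate without enzyme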
# Runt-SMMHC FRET: inhibitors of RUNX1 Runt–CBFb-SMMHC binding, primary screen, biochemical, FRET, Cerulean-Runt, Venus-CBFb-SMMHC, uHTS | Runt-related transcription factor 1 (Homo sapiens) + Core-binding factor subunit beta … | Cerulean-Runt/Venus-CBFb-SMMHC FRET ratio 530/480, 1 h | inhibition, % at 20 µM | 220,000 tested, 0.74% active | AID 1434, 2008;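 active = mean inhibition across duplicate retests at 20 µM reaching about 50%, limit read from the data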;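 also: 0% = DMSO wells and 100% = wells with excess untagged CBFb-SMMHC; inhibitors lower the FRET ratio by blocking Runt binding to CBFb-SMMHC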
# Target sequence (Q01196 whole entry, looked up): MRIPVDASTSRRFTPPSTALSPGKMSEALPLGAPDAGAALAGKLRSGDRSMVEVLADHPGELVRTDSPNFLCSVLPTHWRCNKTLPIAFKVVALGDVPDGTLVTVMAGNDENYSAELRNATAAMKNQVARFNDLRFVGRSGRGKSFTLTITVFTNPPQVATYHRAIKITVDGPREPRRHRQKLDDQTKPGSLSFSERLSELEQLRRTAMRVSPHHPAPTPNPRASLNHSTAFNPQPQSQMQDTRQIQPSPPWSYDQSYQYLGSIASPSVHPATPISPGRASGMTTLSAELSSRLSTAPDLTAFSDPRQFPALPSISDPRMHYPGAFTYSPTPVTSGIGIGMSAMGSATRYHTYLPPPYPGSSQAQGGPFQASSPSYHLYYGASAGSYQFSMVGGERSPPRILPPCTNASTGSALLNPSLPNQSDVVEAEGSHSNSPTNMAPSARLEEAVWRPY
# Target sequence (Q13951 whole entry, looked up): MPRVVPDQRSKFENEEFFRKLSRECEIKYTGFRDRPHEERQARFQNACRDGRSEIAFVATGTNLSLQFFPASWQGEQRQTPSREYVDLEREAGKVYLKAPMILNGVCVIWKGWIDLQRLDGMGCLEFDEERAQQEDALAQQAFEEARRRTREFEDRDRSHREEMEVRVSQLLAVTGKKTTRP
# Runt-CBFb FRET: inhibitors of RUNX1 Runt–CBFb binding, primary screen, biochemical, FRET, Cerulean-Runt, Venus-CBFb, uHTS; AID 1496, 2009; Runt-related transcription factor 1 (Homo sapiens) + Core-binding factor subunit beta …; Cerulean-Runt/Venus-CBFb FRET ratio 530/480, 1 h; inhibition, % at 20 µM; 220,000 tested, 0.46% active;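 active = inhibition over about 50% at 20 µM in the single-dose screen, limit read from the data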;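 also: 0% = DMSO wells and 100% = excess unlabeled CBFb competitor control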
#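 Measured by: fluorescence energy transfer, 422 nm excitation, 530/480 nm emission; Assay system: Cerulean-Runt domain; Medium: Tris pH 7.5 buffer with BSA; Measure: loss of energy transfer signal; Controls: 5 µM unlabeled CBFb as full-inhibition high control; Incubation: protein complex preformed 1 h, compound exposure 1 h, room temperature, dark.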
# YIC FRET counter: YIC intramolecular FRET probe signal interference, dose response, counter-screen for RanGTP-importin-beta inhibitor project, biochemical, fluorescence FRET; Purified YIC probe, intramolecular FRET ratio YFP/CFP; 1,000 tested, 40% active; IC50, µM; shares compounds with RanGTP-Imp inh; AID 435026, 2010;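 active = fitted half-maximal inhibitory concentration no more than tenfold above the top dose tested; inconclusive = flat fit with 30 to 70% activity, or poor fit; inactive = half-maximal concentration beyond tenfold above the top dose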
# * = called active by the depositor; i = inactive; u = inconclusive; x = not tested or not shown.
SMILES,Calpain2 inh,RanGTP-Imp inh,FAS TE block,Runt-SMMHC FRET,Runt-CBFb FRET,YIC FRET counter
O=C1C=CC(=O)N1c1ccccc1N1C(=O)C=CC1=O,x,x,-3,x,x,x
Cc1ccc(C(=O)NCCNC(=O)COc2ccc(Cl)cc2)cn1,x,1,-5,x,x,x
COc1ccc(NC(=O)c2cc(C)nc3ccccc23)cc1S(=O)(=O)Nc1ccccc1Cl,-12,0,5,0,-7,x
N#Cc1cc(NCC2CCCO2)c([N+](=O)[O-])cc1C#N (stereo unspecified),-3,23*,45,-1,0,>50
Cc1ccccc1Cn1nnc(-c2cccc(C(=O)O)c2)n1,-31,16*,-7,-2,0,>50
O=C(COc1cccc2ccccc12)N/N=C/c1ccco1,x,3,0,x,x,x
CC(=O)N(c1ccc2oc(=O)sc2c1)S(=O)(=O)c1ccc(C(=O)O)cc1,x,1,-2,x,x,x
COc1cccc(OCCNc2cc(N3CCOCC3)ccc2[N+](=O)[O-])c1,22,1,38,2,-3,x
O=C(COc1ccc(F)cc1Br)NCc1ccccn1,3,u,-5,-2,-1,x
CCN(CC)C(=O)C(=O)N/N=C/c1ccc(C(=O)O)cc1,7,2,-20,0,3,x
C=CCn1c(SCC(=O)Nc2sccc2C(N)=O)nc2ccccc2c1=O,-17,19*,8,0,-1,>50
N#Cc1c(-c2ccc3c(c2)OCO3)ccn2nc(-c3cccc(C(F)(F)F)c3)nc12,-457,20*,22,30,-6,22*
CC(C)COc1cccc(C(=O)N(CC(=O)Nc2ccccc2C(F)(F)F)Cc2ccco2)c1,x,x,25,x,x,x
CCOC(=O)c1ccccc1NC(=O)COC(=O)C(CCSC)NC(=O)COc1ccccc1 (stereo unspecified),x,24*,6,x,x,>50
CCN1CCc2c(sc(NC(=O)Cc3ccccc3)c2C(=O)OC)C1,x,42*,-3,x,x,>50
O=C(/C=C/c1ccc[nH]1)c1ccc(F)cc1,1,28*,-8,3,28,25*
CCOc1ccc(N2C(=O)C3C4C=CC(CC4)C3C2=O)c([N+](=O)[O-])c1 (stereo unspecified),-6,20*,2,1,1,>50
Cc1c(O)c(CN2CCCCC2)cc2c3c(c(=O)oc12)CCC3,i,37*,-6,58*,90*,14*
Oc1ccc(/C=N/Nc2cc(N3CCOCC3)nc(N3CCOCC3)n2)cc1,x,22*,-2,x,x,>50
Cc1cccc(/C=N/c2sc3c(c2C#N)CCN(Cc2ccccc2)C3)c1O,-17,36*,-40,126*,31,>50
O=C(O)/C(=C\c1ccc2ccccc2c1)c1cccc2ccccc12,x,3,9,x,x,x
CC(=O)c1c(N2CCN(C)CC2)nc(=S)n(-c2cc(C)ccc2C)c1C,-25,34*,-9,74*,42,>50
COCCOC(=O)C1=C(C)OC(N)=C(C#N)C1c1ccc2c(c1)OCO2 (stereo unspecified),-4,7,-2,6,2,x
CCOc1ccc(N(C(C)C(=O)N2CCCC2)S(C)(=O)=O)cc1 (stereo unspecified),x,4,-4,x,x,x
CC(C)(C)Cc1nnc(NC(=O)CSc2ccccc2)s1,x,1,-3,x,x,x
Cc1ccc(C(=O)Nc2cccc(C(=O)N/N=C/c3ccc(F)cc3)c2)cc1,x,0,-2,x,x,x
O=C(NCc1ccccc1)c1cc(C2COCCN2C(=O)OCCF)on1 (stereo unspecified),x,x,-2,x,x,x
Cc1nc2[nH]c(=O)c3c(n2n1)NC1=C(C(=O)CC(C)(C)C1)C3c1ccccc1 (stereo unspecified),-460,49*,-6,136*,78*,4.3*
COC(=O)Cn1c(=O)c(C(=O)CCl)c(N)n(Cc2ccccc2)c1=O,-8,0,0,3,1,x
COc1ccc(NC(=S)N(CCN2CCOCC2)C2CCN(C(C)=O)CC2)cc1Cl,12,5,-7,1,2,x

# Bioassay records deposited in PubChem BioAssay by several laboratories.
